Data set [1] addresses RAMANK–CSL complex (Homo sapiens, UniProt P46531+Q06330). Description: Fluorescence polarization binding of FITC–SAHM peptides to RAMANK–CSL. A digest of the protocol:
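FITC-labelled stapled test peptides titrated against recombinant human RAMANK (NOTCH1 aa 1761–2127) pre-complexed with human CSL (aa 9–435). Both proteins were expressed and purified as previously reported. Buffer was 20 mM Tris pH 8.4, 150 mM NaCl, 1 mM EDTA and 1 mM DTT. Polarization was read at λex 485 nm and λem 525 nm. Data are mean ± s.d., n = 3.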
(In general: Polarisation of emitted light reports the rotation of a fluorescent probe.)

The format of data set [2] is cell-based.
Data set [3] has as its system constitutively activated NOTCH1. Description: NOTCH1-dependent dual-luciferase reporter-gene assay. The class given is cell-based. The settings on record: signal normalized to Renilla luciferase control.
Data set [4] addresses pre-formed RAMANK–CSL complex (human, UniProt P46531 1761-2127; Q06330 23-449). Put plainly: fluorescence polarisation.

These results are taken from PMC2951323 (Nature, 2009).

Bridge positions count the residues as written; N and C are the ends. Square brackets hold non-standard residues; d marks the D form. Ends that are not written are not given here. Peptide text beside a SMILES is read from it. * marks the point of attachment. FITC = O=C1OC2(c3ccc(O)cc3Oc3cc(O)ccc32)c2ccc(NC(=S)*)cc21; S5 = C=CCCC[C@](C)(N)C(=O)O; βAla = NCCC(=O)O

pre-formed RAMANK–CSL complex, sequence (P46531 1761-2127, chain 1 of 2): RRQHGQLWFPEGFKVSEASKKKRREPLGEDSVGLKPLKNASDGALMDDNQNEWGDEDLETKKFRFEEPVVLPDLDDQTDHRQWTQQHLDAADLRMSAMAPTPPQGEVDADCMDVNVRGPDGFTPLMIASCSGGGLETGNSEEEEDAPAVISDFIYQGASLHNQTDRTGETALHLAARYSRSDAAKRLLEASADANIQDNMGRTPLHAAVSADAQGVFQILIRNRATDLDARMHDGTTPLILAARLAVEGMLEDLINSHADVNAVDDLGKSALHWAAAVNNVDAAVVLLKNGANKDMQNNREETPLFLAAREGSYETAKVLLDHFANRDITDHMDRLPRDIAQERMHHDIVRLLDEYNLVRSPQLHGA
pre-formed RAMANK–CSL complex, sequence (Q06330 23-449, chain 2 of 2): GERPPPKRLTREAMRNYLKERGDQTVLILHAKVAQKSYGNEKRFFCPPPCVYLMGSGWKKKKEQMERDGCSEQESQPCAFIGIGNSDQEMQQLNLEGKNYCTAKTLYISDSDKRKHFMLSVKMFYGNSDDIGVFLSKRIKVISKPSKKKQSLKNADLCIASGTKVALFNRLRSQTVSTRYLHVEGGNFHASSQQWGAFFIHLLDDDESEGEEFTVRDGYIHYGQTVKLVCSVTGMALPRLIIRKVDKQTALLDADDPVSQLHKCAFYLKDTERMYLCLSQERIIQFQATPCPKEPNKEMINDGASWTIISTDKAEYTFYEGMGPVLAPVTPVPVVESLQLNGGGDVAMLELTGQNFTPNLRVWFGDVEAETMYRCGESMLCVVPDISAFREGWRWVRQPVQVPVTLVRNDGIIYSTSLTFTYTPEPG

Consider “FITC–MAML1(21–36): FITC-labelled unmodified MAML1(21–36) peptide ({FITC}-ERLRRRIELCRRHHST; UniProt Q92585 21-36, looked up, fragment)”, for which the “binding affinity for RAMANK–CSL compared with FITC–SAHM1 (in words)” value in data set [1] (fluorescence polarization, same buffer) is recorded as “markedly diminished affinity”.

In the case of `CC[C@H](C)[C@H](NC(=O)[C@H](CCCNC(=N)N)NC(=O)[C@H](CCCNC(=N)N)NC(=O)[C@H](CCCNC(=N)N)NC(=O)[C@H](CC(C)C)NC(=O)[C@H](CCCNC(=N)N)NC(=O)[C@H](CCC(=O)O)NC(=O)CCNC(=S)Nc1ccc2c(c1)C(=O)OC21c2ccc(O)cc2Oc2cc(O)ccc21)C(=O)N[C@@]1(C)CCCC=CCCC[C@@](C)(C(=O)N[C@@H](Cc2c[nH]cn2)C(=O)N[C@@H](Cc2c[nH]cn2)C(=O)N[C@@H](CO)C(=O)N[C@H](C(N)=O)[C@@H](C)O)NC(=O)[C@H](CCCNC(=N)N)NC(=O)[C@H](CS)NC(=O)[C@H](CC(C)C)NC1=O` [FITC–SAHM1] ({FITC-βAla}-ERLRRRI[S5]LCR[S5]HHST-NH2; staple 8-12; N-terminus assumed), in data set [1], the Kd (in general, the equilibrium constant for the complex coming apart) was determined as 120 ± 20 nM. The intracellular distribution result in data set [2] (FITC-labelled peptide) was “distributed throughout the cytoplasm and nucleus”. For the same molecule, in data set [2] (FITC-labelled peptide, 4 °C vs 37 °C), the “uptake at 4 °C relative to 37 °C” value is reported as “diminished”. Moreover, the “cellular uptake (cell penetration)” value in data set [2] (FITC-labelled peptides, quantitative epifluorescence microscopy) is “robust and roughly equivalent cellular uptake”.

For the molecule `C[C@H](NC(=O)Cc1cc(F)cc(F)c1)C(=O)N[C@H](C(=O)OC(C)(C)C)c1ccccc1` [DAPT], the “repression of luciferase activity” value in data set [3] is reported as “near complete repression”.

B1: dnMAML1 (dominant-negative fragment of MAML1, amino acids 13–74) (domain or fragment, human, UniProt Q92585 13-74, looked up)
chain: LPRHSAVMERLRRRIELCRRHHSTCEARYEAVSPERLELERQHTFALHQRCIQAKAKRAGKH
Take B1: in data set [4], inhibition was half-maximal at 3900 nM (IC50).
